# A selection: hits, their analogues and other compounds. The true share with any hit is near 3.8%.
# FN deposition inh: fibronectin deposition inhibition. 0.086% of 350,000 active. AH1F fibroblasts, Alexa488-fibronectin deposition fluorescence, overnight. inhibition, % at 12.6 µM;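 active = mean inhibition across replicates of 30% or more, regardless of how many single replicates reach that level; inconclusive = mean under 30% yet at least half of replicates reach 30%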
#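 Material: AH1F fibroblasts assembling fluorescent fibronectin matrix; amount: 10000 AH1F cells/well; medium: DMEM, 2% serum; reagent: Alexa488-fibronectin, 24 nM final in well; dosing: single compound dose, delivered by pin transfer; incubation: 1 h adhesion, overnight exposure; detection: fluorescence after three HBSS washes, excitation 485 nm, emission 525 nm; measure: fibronectin deposition inhibition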
# ARNT-TACC3 inh: disruptors of human ARNT/TACC3 interaction | inhibition, % at 9.99 µM | AlphaScreen His-ARNT PAS-B/GST-TACC3 binding, luminescence; TACC3 fragment carries E629A point mutation | Q9Y6A5 | 0.66% of 390,000 active | AID 623870;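 active = mean inhibition of replicates at least 50% and at least half of replicates each reaching 50%; inconclusive = half or more replicates reach 50% but mean below 50%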
# Xi reactivation: activators of X-chromosome reactivation in mouse fibroblasts; 0.055% of 360,000 active; XiGFP mouse fibroblasts, % GFP-positive cells imaging, 3 d; cells co-treated with 5-aza-dC sensitizer; scaled so ellipticine positive control = 100%; activation, % at 7.58 µM;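 active = mean normalized replicate activation at least 10% and every replicate at or above 10%; inconclusive = only one of the two criteria met; inactive = mean below 10% and not all replicates reach 10%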
#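 System: 68-5-11 XiGFP fibroblast line; Timing: 3 days compound exposure; Compound dosing: one concentration, pinned; Benchmarks: positive control ellipticine, 6 µM final; Buffer or medium: DMEM containing 5-aza-dC.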
# FGF22 binding: binders of recombinant human FGF22 by thermal shift; Q9HCT0; SYPRO orange fluorescence; percent of sucrose octasulfate shift, DMSO zero; activity (Tm shift, normalised), % at 9.99 µM; 1.5% of 340,000 active; AID 651658;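 active = mean Tm shift, scaled 0 neutral to 100 positive control, at about 1.3% or above, every replicate too, limit read from the data; inconclusive = no clear call, values can overlap the other calls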
# Target sequence (Q9HCT0 whole entry, looked up): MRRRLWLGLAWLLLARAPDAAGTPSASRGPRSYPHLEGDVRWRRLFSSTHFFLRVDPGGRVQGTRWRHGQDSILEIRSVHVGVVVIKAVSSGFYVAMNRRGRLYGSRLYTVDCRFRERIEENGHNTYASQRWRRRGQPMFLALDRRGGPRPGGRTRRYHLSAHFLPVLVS
# DENV2 CPE rescue: inhibitors of DENV2 cytopathic effect; DENV2-infected cells, cytopathic effect rescue, plate reader; CPE inhibition, % at 9.99 µM; 1.7% of 350,000 active; in the data active = CPE inhibition above about 20%, passing the limit was not always enough; inconclusive = no clear call, values can overlap the other calls; tested in BHK-21 cells
# SIRT5 block: inhibitors of human sirtuin-5 desuccinylase; Q9NXA8; Purified SirT5, succinyl-peptide AMC, trypsin-coupled fluorescence; inhibition, % at 15 µM; 1.1% of 330,000 active; AID 652115; in the data active = inhibition above about 15%; inconclusive = no clear call, values can overlap the other calls
# Target sequence (Q9NXA8 whole entry, looked up): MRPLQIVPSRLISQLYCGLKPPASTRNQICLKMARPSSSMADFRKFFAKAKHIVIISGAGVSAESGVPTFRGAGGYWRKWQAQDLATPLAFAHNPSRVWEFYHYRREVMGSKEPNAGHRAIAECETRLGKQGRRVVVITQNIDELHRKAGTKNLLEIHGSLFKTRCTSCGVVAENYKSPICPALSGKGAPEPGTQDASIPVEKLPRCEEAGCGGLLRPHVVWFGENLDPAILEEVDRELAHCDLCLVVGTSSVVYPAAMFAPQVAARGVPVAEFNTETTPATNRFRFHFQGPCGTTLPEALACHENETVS
# AlphaScreen ctr: AlphaScreen artifact in ARNT/TACC3 counter-screen. shares compounds with ARNT-TACC3 inh. His-ARNT PASB-GST AlphaScreen artifact counter-screen, luminescence. AC50, µM (top dose mostly 68 µM). 50% of 1,200 active;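 active = every separate test run was called active for a drop in luminescence, with AC50 within twice the top valid dose, actives reach about 71 µM in these data; inconclusive = the separate test runs disagree in their calls; inactive = all runs inactive, including signal change in the wrong direction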
# A number is an active result; - = inactive; ? = inconclusive; . = no result shown.
SMILES,FN deposition inh,ARNT-TACC3 inh,Xi reactivation,FGF22 binding,DENV2 CPE rescue,SIRT5 block,AlphaScreen ctr
COC(=O)c1[nH]c2cc(OC)c(OC)cc2c1NC(=O)Oc1ccccc1,.,35.1,.,.,.,.,-
COc1cc(CNCc2ccccn2)ccc1OCc1c(Cl)cccc1Cl,.,56,.,-,.,-,-
C[C@@H]1CN([C@@H](C)CO)C(=O)c2cccc(NC(=O)NC3CCCCC3)c2O[C@H]1CN(C)CC1CC1,.,-,-,-,-,-,.
COc1ccc(S(=O)(=O)Nc2ccc3c(c2)CC(=O)N([C@H](C)CO)C[C@@H](C)[C@H](CN(C)Cc2ccc(C(F)(F)F)cc2)O3)cc1,-,-,-,-,-,-,.
O=C(N[C@@H]1CC[C@@H](CCn2cc(-c3ccccn3)nn2)O[C@H]1CO)c1ccc(F)cc1,.,74.6,-,-,-,-,46.9µM
CCOc1ccccc1C(=O)OCC(=O)Nc1nnc(-c2ccccc2)o1,-,54.2,-,-,-,-,-
C[C@@H]1CN([C@@H](C)CO)C(=O)c2cc(NC(=O)Nc3ccc(F)cc3)ccc2O[C@H]1CN(C)C(=O)NC1CCCCC1,.,-,-,-,-,-,.
CNC[C@@H]1Oc2ccc(NC(=O)NC(C)C)cc2C(=O)N([C@H](C)CO)C[C@@H]1C,.,-,-,-,-,-,.
O=C(COc1ccccc1)NCC(c1ccco1)N1CCN(c2ccccc2F)CC1 (configuration not stated),-,-,-,-,-,-,.
CCCCCc1cc(=O)oc2c(C(CCN(CC)CC)c3ccc(N(C)C)cc3)c(OC)cc(OC)c12 (configuration not stated),-,50.3,-,-,-,-,12.3µM
C[C@@H]1CN([C@H](C)CO)C(=O)c2cc(C#CCc3ccccc3)cnc2O[C@H]1CN(C)C(=O)C1CCOCC1,.,-,-,-,-,-,.
O=C(NCCCn1ccnc1)C(=O)NCC(c1ccco1)N1CCN(c2ccccc2)CC1 (configuration not stated),-,44.7,-,-,-,.,-
Cc1ccc(S(=O)(=O)N(C)C[C@@H]2Oc3ccc(NC(=O)CCN4CCOCC4)cc3C(=O)N([C@H](C)CO)C[C@@H]2C)cc1,.,-,-,-,-,-,.
CC(=O)N1SC(N)=NC1c1ccccc1 (configuration not stated),-,-,.,.,.,.,.
CC(C)NC(=O)N(C)C[C@@H]1OCCCC[C@@H](C)Oc2ccc(NS(=O)(=O)c3cccs3)cc2C(=O)N([C@H](C)CO)C[C@H]1C,-,-,-,-,-,-,.
COCCn1c(N)c(C(=O)NCc2cccs2)c2nc3ccccc3nc21,.,51.0,.,.,.,.,-
COc1ccc(CN(C)C[C@@H]2OCCCC[C@@H](C)Oc3ccc(NS(C)(=O)=O)cc3C(=O)N([C@H](C)CO)C[C@H]2C)cc1,.,.,-,.,.,.,.
Cc1nc2cc(C(F)(F)F)ccc2n1CCNc1nc(-c2ccc(F)cc2)cs1,-,-,-,-,-,-,.
COc1ccc(O)c(/C=N\NC(=O)CCn2nnc3ccccc32)c1,.,50.6,.,.,.,.,-
COc1ccc(C#Cc2ccc3c(c2)O[C@@H](CN(C)S(=O)(=O)c2ccccc2F)[C@@H](C)CN([C@H](C)CO)S3(=O)=O)cc1,.,-,-,-,-,-,.
O=C(Nc1ccc(N2CCN(C(=O)c3ccccc3F)CC2)cc1)c1ncn[nH]1,-,59,-,-,-,-,-
c1ccc(-c2nnc(-c3ccccn3)nc2Nc2cnc3ccccc3n2)cc1,.,.,.,.,.,.,0.76µM
CCCC(=O)Nc1ccc2c(c1)OC[C@H](C)N(Cc1nccs1)C[C@H](C)[C@@H](OC)CN(C)C2=O,-,-,-,-,-,-,.
Cc1ccc(NC(=O)CSc2n[nH]c(-c3ccccn3)n2)cc1,-,69.5,-,-,-,-,9.15µM
O=C(CN1CCCCCCC1)N/N=C/c1ccc(F)c(F)c1,-,55,-,-,-,-,-
SMILES,FN deposition inh,ARNT-TACC3 inh,Xi reactivation,FGF22 binding,DENV2 CPE rescue,SIRT5 block,AlphaScreen ctr
COc1ccc2c3c([nH]c2c1)[C@@H](CO)N(Cc1ccccc1Cl)CC31CN(C(C)=O)C1,.,.,-,-,-,.,.
CN1CCN(C(=O)[C@H]2[C@H](CO)[C@H]3Cn4c(ccc(C5=CCCCC5)c4=O)[C@@H]2N3S(C)(=O)=O)CC1,.,-,-,-,-,-,.
COc1ccccc1C#Cc1ccc([C@H]2[C@@H](CO)N3CCCCN(CCC(F)(F)F)C[C@@H]23)cc1,.,-,-,-,-,-,.
c1ccc(-c2cccc(CNc3nc(-c4ccccn4)nnc3-c3ccccc3)c2)cc1,.,.,.,.,.,.,7.1µM
CCOC(=O)c1sc(N(Cc2ccccc2)C(=O)CCl)nc1C,-,-,-,-,-,-,.
C[C@@H]1CN([C@H](C)CO)C(=O)c2cc(C#CCC3CCCC3)cnc2O[C@@H]1CN(C)C(=O)CN(C)C,-,-,-,-,-,-,.
c1ccc(CCNc2nc(-c3ccccn3)nnc2-c2ccccc2)cc1,.,.,.,.,.,.,2.5µM
C[C@@H]1CN([C@H](C)CO)C(=O)c2cc(NS(=O)(=O)c3ccccc3)ccc2O[C@@H](C)CCCCO[C@H]1CN(C)Cc1ccncc1,-,-,-,-,-,-,.
C/C(=C\C(=O)c1ccccc1)Nc1ccc(N2CCOCC2)cc1,-,39.3,.,.,.,.,-
CO[C@@H]1CN(C)C(=O)c2ccc(NC(=O)C3CCC3)cc2OC[C@H](C)N(C(=O)NC(C)C)C[C@H]1C,-,-,-,-,-,-,.
O=C(C[C@@H]1CC[C@@H](NC(=O)c2ccccc2)[C@H](CO)O1)Nc1ccc(-c2ccccc2)cc1,-,54,-,-,-,-,-
COc1cc(/C=N/NC(=O)CCN2CCN(c3ccccc3)CC2)cc(OC)c1OC,.,38,-,-,-,-,56µM
O=C(COc1ccccc1[N+](=O)[O-])N/N=C/c1ccc(OC(=O)c2ccco2)cc1,-,-,-,-,-,.,.
C[C@@H]1CN([C@H](C)CO)C(=O)c2cc(NC(=O)NC3CCCCC3)ccc2O[C@H]1CN(C)C(=O)Nc1ccc(F)cc1,-,-,-,.,-,-,.
Cc1ccc(NC(=O)CN(C)C(=O)COc2cccc3cccnc23)cc1,-,58,-,.,.,.,-
O=c1cc(-c2ccc(O)cc2)oc2c(O)c(O)c(O)c(O)c12,.,53.0,.,-,-,-,-
CO[C@@H]1CC[C@H]2CCN(C)C(=O)[C@H](C)CN(C)C(=O)c3cc(C#N)ccc3OC[C@@H]1O2,-,-,-,-,-,-,.
COc1ccc2c3c(n(C)c2c1)[C@H](CO)N(C(=O)C1CCCC1)CC31CN(C)C1,.,.,-,-,-,-,.
C[C@H]1CN([C@@H](C)CO)C(=O)c2cccc(NC(=O)C3CCCCC3)c2O[C@H]1CN(C)C(=O)Nc1ccc2c(c1)OCO2,.,-,-,-,-,-,.
O=C(NCCSc1c[nH]c2ccccc12)c1ccc(Br)o1,-,-,-,-,-,-,.
CC1CN(Cc2ccc(O)c3ncccc23)CC(C)O1 (configuration not stated),.,.,.,.,.,.,4.7µM
C[C@H]1CN([C@@H](C)CO)C(=O)c2cccc(NC(=O)Nc3ccc4c(c3)OCO4)c2O[C@H]1CN(C)C,.,-,-,-,-,-,.
OCCCNc1nc(-c2ccccn2)nnc1-c1ccccc1,.,.,.,.,.,.,1.2µM
O=C(CSc1n[nH]c(-c2ccncc2)n1)Nc1ccc(F)cc1,-,-,-,-,-,-,.
CN(C)CCNc1ccc2ncn3c4ccc(O)cc4c(=O)c1c23,-,58,-,-,-,-,-
O=C(COC(=O)c1ccc([N+](=O)[O-])s1)NCc1ccccc1,.,26.4,.,.,.,.,-
